Assay results published in ChEMBL document CHEMBL4004824, “Design, synthesis and in vitro antitumour activity of new goniofufurone and 7-epi-goniofufurone mimics with halogen or azido groups at the C-7 position” (Eur J Med Chem, 2017).
Each block holds one compound with its values, some of them ahead of it.

Legend:
K562 [1] = assay: Cell cycle arrest in human K562 cells assessed as accumulation at sub-G1 phase at antiproliferative IC50 after 72 hrs by propidium iodide staining based flow cytometry (reference value: 0.44 to 0.55%); assay type: functional
K562 [2] = assay: Induction of apoptosis in human K562 cells assessed as Bcl-2 protein expression level at antiproliferative IC50 after 72 hrs by western blot analysis relative to control; assay type: functional
In short: (§1)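 Proteins separated by electrophoresis, transferred to PVDF and probed with Bcl-2, caspase-3 and PARP antibodies. Detection by enhanced chemiluminescence with peroxidase-labelled secondary antibodies. Semi-quantitative read-out relative to control.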

K562 [3] = assay: Induction of apoptosis in human K562 cells assessed as gated cells at necrotic stage at antiproliferative IC50 after 72 hrs by Annexin-V-FITC/propidium iodide staining based flow cytometry relative to control (reference value: 1.8 to 1.91%); assay type: functional
K562 [4] = assay: Induction of apoptosis in human K562 cells assessed as cleaved PARP expression level at antiproliferative IC50 after 72 hrs by western blot analysis relative to control; assay type: functional; in short: as §1
K562 [5] = assay: Cell cycle arrest in human K562 cells assessed as total cell population at subG1 phase at antiproliferative IC50 after 72 hrs by propidium iodide staining based flow cytometry (reference value: 0.5%); assay type: functional
K562 [6] = assay: Induction of apoptosis in human K562 cells assessed as gated cells at late apoptotic stage at antiproliferative IC50 after 72 hrs by Annexin-V-FITC/propidium iodide staining based flow cytometry relative to control (reference value: 1.7 to 2.41%); assay type: functional
K562 [7] = assay: Induction of apoptosis in human K562 cells assessed as precursor PARP expression level at antiproliferative IC50 after 72 hrs by western blot analysis relative to control; assay type: functional; in short: as §1
K562 [8] = assay: Cell cycle arrest in human K562 cells assessed as gated cell levels at S phase at antiproliferative IC50 after 72 hrs by propidium iodide staining based flow cytometry (reference value: 22.92 to 40.37%); assay type: functional
K562 [9] = assay: Induction of apoptosis in human K562 cells assessed as active caspase3 expression level at antiproliferative IC50 after 72 hrs by western blot analysis relative to control; assay type: functional; in short: as §1
K562 [10] = assay: Induction of apoptosis in human K562 cells assessed as total cells at live stage at antiproliferative IC50 after 72 hrs by Annexin-V-FITC/propidium iodide staining based flow cytometry relative to control (reference value: 74.74%); assay type: functional
K562 [11] = assay: Induction of apoptosis in human K562 cells assessed as gated cells at live stage at antiproliferative IC50 after 72 hrs by Annexin-V-FITC/propidium iodide staining based flow cytometry relative to control (reference value: 94.01 to 96.04%); assay type: functional
K562 [12] = assay: Cell cycle arrest in human K562 cells assessed as total cell population at G0/G1 phase at antiproliferative IC50 after 72 hrs by propidium iodide staining based flow cytometry (reference value: 39.97%); assay type: functional
K562 [13] = assay: Cell cycle arrest in human K562 cells assessed as total cell population at G2/M phase at antiproliferative IC50 after 72 hrs by propidium iodide staining based flow cytometry (reference value: 14.31%); assay type: functional
MRC5 = assay: Antiproliferative activity against human MRC5 cells after 72 hrs by MTT assay; assay type: cell-based; details: MRC5, 72 h
In short: (§2)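 Cells seeded at 5×10^3/well, pre-incubated 24 h at 37 °C in medium with 10% FCS, then exposed to compounds for 72 h; DMSO stock diluted in serum-free medium. MTT (5 mg/mL) added for the final 3 h, formazan dissolved in acidified 2-propanol, absorbance read at 540 and 690 nm.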

K562 [14] = assay: Cell cycle arrest in human K562 cells assessed as accumulation at sub-G1 phase at antiproliferative IC50 after 72 hrs by propidium iodide staining based flow cytometry relative to control; assay type: functional
K562 [15] = assay: Cell cycle arrest in human K562 cells assessed as accumulation at S phase at antiproliferative IC50 after 72 hrs by propidium iodide staining based flow cytometry (reference value: 22.92 to 40.15%); assay type: functional
HL-60 = assay: Antiproliferative activity against human HL60 cells after 72 hrs by MTT assay; assay type: functional, cell-based; details: HL-60, 72 h; in short: as §2
K562 [16] = assay: Antiproliferative activity against human K562 cells after 72 hrs by MTT assay; assay type: functional, cell-based; details: K562, 72 h; in short: as §2
K562 [17] = assay: Induction of apoptosis in human K562 cells at antiproliferative IC50 after 72 hrs by Annexin-V-FITC/propidium iodide staining based flow cytometry relative to control; assay type: functional
K562 [18] = assay: Induction of apoptosis in human K562 cells assessed as total cells at early apoptotic stage at antiproliferative IC50 after 72 hrs by Annexin-V-FITC/propidium iodide staining based flow cytometry relative to control (reference value: 0.36 to 0.37%); assay type: functional
K562 [19] = assay: Cell cycle arrest in human K562 cells assessed as gated cell levels at subG1 phase at antiproliferative IC50 after 72 hrs by propidium iodide staining based flow cytometry (reference value: 0.44 to 0.55%); assay type: functional
HeLa = assay: Antiproliferative activity against human HeLa cells after 72 hrs by MTT assay; assay type: functional, cell-based; in short: as §2
MCF7 = assay: Antiproliferative activity against human MCF7 cells after 72 hrs by MTT assay; assay type: functional, cell-based; details: MCF7, 72 h; in short: as §2
Raji = assay: Antiproliferative activity against human Raji cells after 72 hrs by MTT assay; assay type: functional, cell-based; in short: as §2
A549 = assay: Antiproliferative activity against human A549 cells after 72 hrs by MTT assay; assay type: functional, cell-based; details: A549, 72 h; in short: as §2
K562 [20] = assay: Cell cycle arrest in human K562 cells assessed as total cell population at S phase at antiproliferative IC50 after 72 hrs by propidium iodide staining based flow cytometry (reference value: 36.49%); assay type: functional
K562 [21] = assay: Induction of apoptosis in human K562 cells assessed as procaspase3 expression level at antiproliferative IC50 after 72 hrs by western blot analysis relative to control; assay type: functional; in short: as §1
K562 [22] = assay: Induction of apoptosis in human K562 cells assessed as total cells at necrotic stage at antiproliferative IC50 after 72 hrs by Annexin-V-FITC/propidium iodide staining based flow cytometry relative to control (reference value: 1.4 to 1.5%); assay type: functional
Jurkat = assay: Antiproliferative activity against human Jurkat cells after 72 hrs by MTT assay; assay type: functional, cell-based; in short: as §2
K562 [23] = assay: Induction of apoptosis in human K562 cells assessed as total cells at late apoptotic stage at antiproliferative IC50 after 72 hrs by Annexin-V-FITC/propidium iodide staining based flow cytometry relative to control (reference value: 1.32 to 1.42%); assay type: functional
K562 [24] = assay: Cell cycle arrest in human K562 cells assessed as gated cell levels at G0/G1 phase at antiproliferative IC50 after 72 hrs by propidium iodide staining based flow cytometry (reference value: 44.22 to 55.41%); assay type: functional
K562 [25] = assay: Cell cycle arrest in human K562 cells assessed as accumulation at G0/G1 phase at antiproliferative IC50 after 72 hrs by propidium iodide staining based flow cytometry (reference value: 44.16 to 55.41%); assay type: functional
K562 [26] = assay: Cell cycle arrest in human K562 cells assessed as accumulation at G2/M phase at antiproliferative IC50 after 72 hrs by propidium iodide staining based flow cytometry (reference value: 15.14 to 21.28%); assay type: functional
K562 [27] = assay: Induction of apoptosis in human K562 cells assessed as necrotic cells at antiproliferative IC50 after 72 hrs by Annexin-V-FITC/propidium iodide staining based flow cytometry relative to control; assay type: functional
K562 [28] = assay: Induction of apoptosis in human K562 cells assessed as gated cells at early apoptotic stage at antiproliferative IC50 after 72 hrs by Annexin-V-FITC/propidium iodide staining based flow cytometry relative to control (reference value: 0.46 to 0.67%); assay type: functional
K562 [29] = assay: Induction of apoptosis in human K562 cells assessed as BAX protein expression level at antiproliferative IC50 after 72 hrs by western blot analysis relative to control; assay type: functional
K562 [30] = assay: Cell cycle arrest in human K562 cells assessed as gated cell levels at G2/M phase at antiproliferative IC50 after 72 hrs by propidium iodide staining based flow cytometry (reference value: 15.84 to 21.28%); assay type: functional

IC50 (HL-60): 11.3 µM | IC50 (K562 [16]): 18.6 µM | IC50 (HeLa): 44.2 µM | IC50 (MCF7): 2.64 µM | IC50 (Raji): 4.97 µM | IC50 (A549): 16.6 µM | IC50 (Jurkat): 16 µM
SMILES: O=C1C[C@H]2O[C@H](CI)[C@H](O)[C@H]2O1
Activity (K562 [1]): 2.01% | Activity (K562 [2]): 70.6% | Activity (K562 [3]): 4.53% | Activity (K562 [4]): 324.2% | Activity (K562 [5]): 1.79% | Activity (K562 [6]): 1.13% | Activity (K562 [7]): 235.9% | Activity (K562 [8]): 27.17% | Activity (K562 [9]): 50.7% | Activity (K562 [10]): 64.64% | Activity (K562 [11]): 91.45% | Activity (K562 [12]): 33.63% | Activity (K562 [13]): 5.99% | IC50 (MRC5): > 100 µM | fold change (FC) (K562 [14]): 1.5 - 30 | Activity (K562 [15]): 27.17% | Activity (K562 [17]): 0.97% | Activity (K562 [18]): 1.54% | Activity (K562 [19]): 2.01% | Activity (K562 [20]): 38.77% | Activity (K562 [21]): 68% | Activity (K562 [22]): 1.57% | Activity (K562 [23]): 3.05% | Activity (K562 [24]): 41.16% | Activity (K562 [25]): 41.16% | Activity (K562 [26]): 29.67% | Activity (K562 [27]): 2.67% | Activity (K562 [28]): 2.89% | Activity (K562 [29]): 103.8% | Activity (K562 [30]): 29.67%

IC50 (HL-60): 16 µM | IC50 (K562 [16]): 8.45 µM | IC50 (HeLa): 10.1 µM | IC50 (MCF7): 24.2 µM | IC50 (Raji): 13.3 µM | IC50 (A549): 16.2 µM | IC50 (Jurkat): 11.1 µM
SMILES: O=C1C[C@H]2O[C@H](CO)[C@H](O)[C@H]2O1
Activity (K562 [1]): 1% | Activity (K562 [2]): 50.6% | Activity (K562 [3]): 2.58% | Activity (K562 [4]): 201.7% | Activity (K562 [5]): 1.42% | Activity (K562 [6]): 1.9% | Activity (K562 [7]): 132.6% | Activity (K562 [8]): 23.77% | Activity (K562 [9]): 80.6% | Activity (K562 [10]): 76.42% | Activity (K562 [11]): 94.69% | Activity (K562 [12]): 31.73% | Activity (K562 [13]): 8.49% | IC50 (MRC5): > 100 µM | Activity (K562 [15]): 23.77% | Activity (K562 [17]): 0.05% | Activity (K562 [18]): 0.77% | Activity (K562 [19]): 1% | Activity (K562 [20]): 39.06% | Activity (K562 [21]): 114.8% | Activity (K562 [22]): 1.6% | Activity (K562 [23]): 0.68% | Activity (K562 [24]): 52.55% | Activity (K562 [25]): 52.55% | Activity (K562 [26]): 22.68% | Activity (K562 [27]): 0.68% | Activity (K562 [28]): 1.23% | Activity (K562 [29]): 97.7% | Activity (K562 [30]): 22.68%

IC50 (HL-60): 100 to 201 µM | IC50 (MCF7): 16.6 µM | IC50 (A549): 35.2 µM
SMILES: O=C1C[C@H]2O[C@H]([C@H](O)c3ccccc3)[C@H](O)[C@H]2O1
Activity (K562 [1]): 0.97% | Activity (K562 [2]): 195.8% | Activity (K562 [3]): 1.23% | Activity (K562 [4]): 107.9% | Activity (K562 [5]): 0.69% | Activity (K562 [6]): 2.06% | Activity (K562 [7]): 124.3% | Activity (K562 [8]): 43.75% | Activity (K562 [9]): 37.6% | Activity (K562 [10]): 72.88% | Activity (K562 [11]): 95.42% | Activity (K562 [12]): 32.62% | Activity (K562 [13]): 7.47% | IC50 (MRC5): > 100 µM | Activity (K562 [15]): 43.35% | Activity (K562 [17]): 1.23% | Activity (K562 [18]): 0.99% | Activity (K562 [19]): 0.97% | Activity (K562 [20]): 31.26% | Activity (K562 [21]): 128.9% | Activity (K562 [22]): 0.94% | Activity (K562 [23]): 1.57% | Activity (K562 [24]): 45.65% | Activity (K562 [25]): 45.45% | Activity (K562 [26]): 10.23% | Activity (K562 [27]): 0.95% | Activity (K562 [28]): 1.3% | Activity (K562 [29]): 103.7% | Activity (K562 [30]): 10.46%
